“Also recorded” adds a separate entry of the source.
Legend:
[1] = Gd remaining in rat tissues after toxicity study; type: in vivo; details: for Measured Concentration of Gd, Mean: Male rat, day 29, ICP-MS
Method in brief: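 Femur, abdominal skin, liver, brain, quadriceps, lung, heart, kidney, spleen, colon and jejunum were collected, and residual Gd was measured by ICP-MS.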

[2] = Biodistribution in SD rats; type: in vivo, rat; details: for AUC(0–48h) / AUCINF / Cmax / Gd concentration in the brain: SD rat; for AUC(0–48h) / AUCINF / Cmax: 0.1 mmol/kg single IV, Gd by ICP-MS; for Gd concentration in the brain: 0.1 mmol/kg IV, ICP-MS (LLOQ 0.1 μg/g)
Method in brief: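 Rats, 30 in total (3/sex/group), received a single IV injection of 0.1 mmol/kg. Blood and tissues were taken predose and at 10 and 30 min and 2, 6 and 48 h. Gd was measured by ICP-MS, and parameters came from noncompartmental analysis.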

[3] = tested on: PC3 human prostate cancer xenografts; assay: Contrast-enhanced MRI of PC3 prostate tumor xenografts in rats; type: in vivo, rat; details: PC3 tumors in rats, 3 T, n = 6
Method in brief: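 Male rats carried subcutaneous flank xenografts of 4 × 10⁶ PC3 or 8 × 10⁶ LNCaP cells in Matrigel-PBS (1:1) and were imaged once tumours exceeded 100 mm³. Scans used 1 mm slices, 2 averages and a 128 × 128 matrix. The same tumour-bearing rats were reused across agents and doses, with a clinical Gd agent at 0.1 mmol Gd/kg as comparator.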

[4] = rats, single dose 1.39 mmol/kg, day 15, ICP-MS

With ZD2-N3-Gd(HP-DO3A) [MT218] the “Measured Concentration of Gd, Mean” value ([1]; Muscle, 1.39 mmol/kg/d daily IV 2 weeks) was 1.15 μg/g Tissue, the “Measured Concentration of Gd, Mean” value ([1]; Skin, 0.15 mmol/kg/d daily IV 2 weeks) was 0.13 μg/g Tissue and the “Measured Concentration of Gd, Mean” value ([1]; Skin, 0.46 mmol/kg/d daily IV 2 weeks) was 0.95 μg/g Tissue. The “Measured Concentration of Gd, Mean” value ([1]; Skin, 1.39 mmol/kg/d daily IV 2 weeks) was 2.31 μg/g Tissue, the “Measured Concentration of Gd, Mean” value ([1]; Spleen, 0.15 mmol/kg/d daily IV 2 weeks) was 0.37 μg/g Tissue and the “Measured Concentration of Gd, Mean” value ([1]; Spleen, 0.46 mmol/kg/d daily IV 2 weeks) was 1.12 μg/g Tissue. For the same substance, the “Measured Concentration of Gd, Mean” value ([1]; Spleen, 1.39 mmol/kg/d daily IV 2 weeks) was 6.04 μg/g Tissue, the “Gd concentration in other tissues relative to the kidney concentration” value [1, 4] was < 1/20 and the “Gd in the brain and muscles” value [1, 4] was “not detected”. The “AUC(0–48h)” value ([2]; Brain) was 0.86 µg·h/g, the AUCINF ([2]; Brain) was 0.87 µg·h/g and the Cmax ([2]; Brain) was 1.10 µg/g. The “AUC(0–48h)” value ([2]; Fat) was 3.18 µg·h/g, the AUCINF ([2]; Fat) was 3.23 µg·h/g and the Cmax ([2]; Fat) was 4.07 µg/g. For the same substance, the “AUC(0–48h)” value ([2]; Gonads) was 11.78 µg·h/g, the AUCINF ([2]; Gonads) was 17.48 µg·h/g and the Cmax ([2]; Gonads) was 7.22 µg/g. The “AUC(0–48h)” value ([2]; Heart) was 7.15 µg·h/g, the AUCINF ([2]; Heart) was 7.56 µg·h/g and the Cmax ([2]; Heart) was 7.54 µg/g. For the same substance, the “AUC(0–48h)” value ([2]; Kidney) was 481.54 µg·h/g, the AUCINF ([2]; Kidney) was 2936.07 µg·h/g and the Cmax ([2]; Kidney) was 74.89 µg/g. For the same substance, the “AUC(0–48h)” value ([2]; Liver) was 17.22 µg·h/g, the AUCINF ([2]; Liver) was 27.86 µg·h/g and the Cmax ([2]; Liver) was 4.73 µg/g. For the same substance, the “AUC(0–48h)” value ([2]; Lung) was 17.81 µg·h/g, the AUCINF ([2]; Lung) was 19.50 µg·h/g and the Cmax ([2]; Lung) was 14.28 µg/g. For the same substance, the “AUC(0–48h)” value ([2]; Lymph nodes) was 27.63 µg·h/g, the AUCINF ([2]; Lymph nodes) was 51.39 µg·h/g and the Cmax ([2]; Lymph nodes) was 12.53 µg/g. For the same substance, the “AUC(0–48h)” value ([2]; Muscle) was 4.27 µg·h/g, the AUCINF ([2]; Muscle) was 4.29 µg·h/g and the Cmax ([2]; Muscle) was 5.51 µg/g. For the same substance, the “AUC(0–48h)” value ([2]; Plasma) was 34060 ng·h/mL, the AUCINF ([2]; Plasma) was 34180 ng·h/mL and the Cmax ([2]; Plasma) was 44960 ng/mL. The “AUC(0–48h)” value ([2]; Prostate) was 12.05 µg·h/g, the AUCINF ([2]; Prostate) was 13.12 µg·h/g and the Cmax ([2]; Prostate) was 6.05 µg/g. The “Gd concentration in the brain” value ([2]; 2 hours post-injection) was “reached LLOQ”, the “Gd concentration in the brain” value ([2]; 6 hours post-injection) was “No detectable Gd deposition; also recorded: undetectable” and the “AUC(0–48h)” value ([2]; Skeleton) was 11.83 µg·h/g. For the same substance, the AUCINF ([2]; Skeleton) was 12.16 µg·h/g, the Cmax ([2]; Skeleton) was 4.58 µg/g and the “AUC(0–48h)” value ([2]; Skin) was 28.54 µg·h/g. The AUCINF ([2]; Skin) was 30.96 µg·h/g, the Cmax ([2]; Skin) was 17.21 µg/g and the “AUC(0–48h)” value ([2]; Small intestine) was 13.99 µg·h/g. For the same substance, the AUCINF ([2]; Small intestine) was 19.76 µg·h/g, the Cmax ([2]; Small intestine) was 6.44 µg/g and the “AUC(0–48h)” value ([2]; Spleen) was 15.18 µg·h/g. The AUCINF ([2]; Spleen) was 35.21 µg·h/g, the Cmax ([2]; Spleen) was 4.14 µg/g and the “AUC(0–48h)” value ([2]; Stomach) was 12.99 µg·h/g. For the same substance, the AUCINF ([2]; Stomach) was 15.13 µg·h/g, the Cmax ([2]; Stomach) was 10.87 µg/g and the “Gd concentration in the tested tissues besides the kidneys” value ([2]; rats, biodistribution study, level to which it decreased, time not given) was ≤ 1.0 µg/g. For the same substance, the CNR ([3]; 0.02 mmol Gd/kg IV, 10 minutes postinjection) was 2.67 ± 1.05, the CNR ([3]; 0.02 mmol Gd/kg IV, 30 minutes postinjection) was 1.97 ± 0.67 and the CNR ([3]; 0.04 mmol Gd/kg IV, 10 minutes postinjection) was 5.94 ± 1.68. For the same substance, the CNR ([3]; 0.04 mmol Gd/kg IV, 30 minutes postinjection) was 4.92 ± 0.79.

From article PMC9444296 (Investigative Radiology, 2022)
